Assay outcomes deposited in PubChem by Broad Institute.
In the library only some 3% were active in any assay of this set; here they are far more common.
PvdQ inh – P. aeruginosa PvdQ acylase inhibition; purified PvdQ acylase, fluorescence plate reader; inhibition, % at 10 µM; actives 0.063% (n = 340,000); AID 488965; in the data active means inhibition above about 30%, passing the limit was not always enough;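 further: 0% = vehicle neutral wells and 100% = reference inhibitor wells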
HSF1 activator – increases HSF-1 driven luciferase reporter signal | AID 504408 | actives 1.7% (n = 300,000) | NIH3T3-HGL HSF-1 luciferase reporter, MG132, 8 h; 100% = twice DMSO control signal | activation, % at 9 µM;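 active means mean replicate activation of at least 50% with a set share of replicates each reaching 50%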;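 further: 0% = median of the neutral control wells and 100% = twice that signal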
T cruzi repl – blocks replication of Trypanosoma cruzi. T. cruzi beta-gal in NIH3T3, luminescence, 90 h. inhibition, % (test concentration not listed). actives 1.4% (n = 300,000);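 active means mean inhibition across valid replicates above about 55%, limit read from the data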;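 further: signal also drops with host cell toxicity which is not excluded here; 0% = plate median of DMSO wells and 100% = zero luminescence signal; higher percent means less beta-gal luminescence so fewer parasites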
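assay system = mouse NIH/3T3 fibroblasts infected with β-gal-expressing T. cruzi Tulahuen C4 | input = 5,000 NIH/3T3 host cells per well | buffer or medium = DMEM plus 2% FBS | timing = 3 h host attachment, then at least 90 h co-culture | measured by = GalScreen luminescence, 60 min | evaluation = luminescence reflecting intracellular parasite burden, expressed as percent inhibition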
N-glyco inh – N-linked glycosylation inhibition; reporter increase, % at 12.5 µM; D54 ERlucT glycosylation luciferase reporter, 24 h; percent of 100 nM tunicamycin response; AID 588692; actives 0.23% (n = 360,000);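 active means mean luciferase reporter signal, scaled so untreated is 0 and the glycosylation-blocking control 100, at or above a set limit in every replicate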;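 further: luciferase carries N-glycosylation sites so blocking glycosylation raises the light; 0% = median of neutral control wells and 100% = median of 100 nM tunicamycin wells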
PfHsp90 set2 – growth inhibition of yeast expressing Plasmodium Hsp90. S. cerevisiae expressing PfHsp90, BacTiter-Glo ATP, 48 h; yeast lacking PDR1 and PDR3 efflux regulators. actives 0.32% (n = 310,000). inhibition, % at 9.4 µM;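 active means every replicate shows inhibition above about 80%, whatever the replicate mean, limit read from the data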;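 further: 0% = DMSO neutral controls and 100% = 20 µM radicicol positive controls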
CaV13 FRET inh – Primary screen for inhibitors of IQ motif and Ca2+-dependent inactivation inhibitor domain binding in CACNA1D, Förster resonance energy transfer in living cells, …. HEK cells, CFP/YFP FRET ICDI-IQ, plate reader, 10 min; percent FRET-ratio fall versus neutral wells. inhibition, % at 12.3 µM. actives 0.098% (n = 340,000). AID 743397;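 active means mean replicate inhibition of at least 30% and at least 1% of replicates passing that level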;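 further: 0% = median of the neutral control wells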
* marks the source's active call; other numbers are inactive results; ? = inconclusive; · = not tested or not shown; + = active, no number.

SMILES	PvdQ inh	HSF1 activator	T cruzi repl	N-glyco inh	PfHsp90 set2	CaV13 FRET inh
CCOc1ccc(N=Nc2ccc(O)c3ncccc23)cc1	4	89*	65*	-1	39	-1
N#CCCN(Cc1ccccc1)C(CCc1ccccc1)C(=O)NC1CCCCC1 (stereo not given)	·	·	·	-3	·	-5
CC1=C(C(=O)N(C(C)C)C(C)C)CC(CC(=O)NC2CCCC2)C(=O)N1CCC1=CCCCC1 (stereo not given)	·	·	·	-1	·	-4
Oc1ccc(N=Nc2ccc3c(c2)OCCO3)c2ncccc12	-3	24	68*	-17	-41	-6
CC1C(=O)C(C)C(c2ccc([N+](=O)[O-])cc2)NC1c1ccc([N+](=O)[O-])cc1 (stereo not given)	-5	-7	67*	-4	·	0
Cc1ccc(-n2nc(C)c(NC(=O)CCl)c2C)cc1	-13	5	-23	55*	2	-4
COC(=O)c1cc2c(=O)n3ccccc3nc2n(Cc2cccnc2)c1=N	·	20	-13	·	·	·
Cc1ccnc(NC(=O)c2cc3ccccc3oc2=O)c1	0	67*	-17	-10	·	-5
O=S(=O)(NCC1CC1)c1cc(Cl)cc(Cl)c1	10	-21	-2	0	6	-6
Cc1c(S(=O)(=O)Nc2ccc(Br)cc2)c(=O)n(C)c(=O)n1C	-7	1	2	-1	-15	-4
Cc1ccccc1-c1noc(-c2ccc(Cl)cc2)n1	-12	32	-14	3	-1	-4
COc1ccc(NC(=O)N(Cc2ccc3c(c2)OCO3)C2CC(=O)N(c3ccc(OC)cc3)C2=O)cc1 (stereo not given)	6	-17	6	0	-6	-5
O=CC1=C(c2ccccc2)Oc2ccccc2O1	82*	23	-22	?	-76	-3
Cc1cccc(Cl)c1NC(=O)N(C)c1ccccc1	·	·	·	·	·	-3
Cc1ccc2c(c1)c(C1=c3ccccc3=NC1=O)c(O)n2C	7	195*	13	9	1	-6
O=C(NCc1ccccc1)[C@@H]1CCCN1C(=O)[C@H]1CCCN1C(=O)c1ccccc1Cl	·	·	·	·	·	-6
CSc1ccccc1NC(=S)NCc1ccc(Cl)cc1	-7	64*	-14	-3	14	-5
COc1ccc(CCn2c(=N)c(C(=O)NCC3CCCO3)cc3c(=O)n4cccc(C)c4nc32)cc1 (stereo not given)	9	-4	58*	41*	-4	-9
CCN1C(=O)CCN(C2CCCC2)c2nc(Nc3ccc(C(=O)NC4CCN(C)CC4)cc3OC)ncc21	6	·	·	55*	-3	-4
O=C(Nc1nnc(-c2ccccc2F)s1)C1CCN(S(=O)(=O)c2ccc(Cl)cc2)CC1	-5	·	-5	-3	2	-4
Cc1[nH]c2ccc(F)cc2c1CCN(Cc1cccnc1)C(=S)Nc1ccc(F)cc1	-10	12	61*	-3	17	-4
N#Cc1c2ccc(OCC(N)=O)cc2n2ccccc12	-9	18	2	11	-12	77*
COc1ccc(CN2CCN(Cc3cccc4nonc34)CC2CCO)c(C)c1C (stereo not given)	-8	22	66*	-2	-3	-7
O=C(CSc1nc2ccccc2c(=O)[nH]1)Nc1ccc([N+](=O)[O-])cc1	-16	·	·	-3	-4	-11
Cc1ccc(C(=O)Nc2ccc(Cl)cc2C)c(Cl)c1	-16	67*	-10	-9	17	-7
SMILES	PvdQ inh	HSF1 activator	T cruzi repl	N-glyco inh	PfHsp90 set2	CaV13 FRET inh
CCN(CC(=O)NCc1cccs1)C(=O)c1ccc([N+](=O)[O-])o1	-6	-11	63*	4	32	-6
COC(=O)c1ccccc1Sc1c(/C=N/OC(=O)c2ccccc2)c(C(F)(F)F)nn1C	7	-3	11	1	18	-5
O=C(CC[C@H]1O[C@@H](n2cnc3c(NC(=O)c4ccccc4)ncnc32)[C@H](O)[C@@H]1O)NCC1CCCCC1	·	·	·	4	·	-6
Nc1cccc2c1C(=O)N(c1ccccc1)C2=O	-18	21	-29	0	-40	+
CC(C)(C)n1nnnc1C(c1ccccc1)N1CCN(CCN2CCOCC2)CC1 (stereo not given)	·	·	·	·	·	-5
O=C(CSc1ccc(F)cc1)Nc1ccc(Br)cc1	3	102*	-18	2	-3	1
C[C@H](O)[C@@H]1C(=O)N2CCc3c([nH]c4c(-c5ccccc5)cccc34)[C@@H]2C[C@@H]1N(C)CC1CCCCC1	·	·	·	·	·	-3
CCOC(=O)CC1(Cc2ccccc2)Oc2ccccc2O1	·	·	·	·	·	-9
CCOC(=O)c1c(C)[nH]c(C(=O)Nc2ccc(NC(C)=O)cc2)c1C	-1	-10	9	3	19	7
C[C@@H]1CN([C@H](C)CO)C(=O)c2cc(Br)cnc2O[C@H]1CN(C)Cc1ccccc1F	·	·	·	·	·	-6
COc1ccc(/C(N)=N/OC(=O)c2c(-c3ccccc3Cl)noc2C)cc1OC	1	-3	57*	15	-14	·
Cc1cccc(C2c3[nH]c4ccccc4c3CCN2Cc2cccn2-c2ncccn2)c1 (stereo not given)	-2	5	58*	-9	-7	-2
COc1ccc(/C=c2\s/c(=C\C(=O)C(C)(C)C)[nH]c2=O)cc1O	-14	64*	7	11	-13	-11
Fc1ccc(-c2cc3nc(-c4ccccc4)cc(N4CCN(CCN5CCOCC5)CC4)n3n2)cc1	-12	-7	55*	-5	-3	-11
Cc1cc(C)c(S(=O)(=O)N2CCCC(C(=O)NCCC3=CCCCC3)C2)c(C)c1 (stereo not given)	7	60*	11	-4	8	-7
CCOc1cc(Br)c(COc2ccc(C)nc2[N+](=O)[O-])cc1OCC	-10	6	15	-3	-16	-6
CCN(CC)CCCNc1ccc(-c2nnc(-c3ccc(OCC(C)C)cc3)o2)cn1	7	-12	55*	-1	21	-5
Cc1ccc(-n2c(=O)[nH]c3ncccc3c2=O)cc1	-9	0	-4	0	-6	2
COc1ccc(CCN(Cc2cccs2)S(=O)(=O)c2ccc(S(=O)(=O)N(C)C3CCCCC3)cc2)cc1OC	-20	-8	61*	0	-4	-5
O=C(/C=C/c1ccccc1)Nc1nc(-c2ccncc2)cs1	17	28	66*	-10	-5	2
CSc1ccccc1NC(=O)c1cc(-c2cccnc2)nc2ccc(Br)cc12	-9	-13	69*	4	-6	-6
C[C@H](CO)N1C[C@H](C)[C@@H](CN(C)C(=O)CCC(F)(F)F)OCc2cn(nn2)CCCC1=O	·	·	·	·	·	-4
CC(=O)N1c2ccc(C)cc2Sc2c1ccc1ccccc21	-1	·	·	-6	-29	-10
C[C@@H]1CCCCO[C@H](CN(C)C(=O)CCC(F)(F)F)[C@H](C)CN([C@@H](C)CO)C(=O)c2cc(NS(=O)(=O)c3ccc(Cl)cc3)ccc2O1	·	·	·	·	·	-6
COc1ccccc1CCn1cnc(-c2cccc(F)c2)c1CC(C)C	·	·	·	·	·	-4
